Measurements taken from ChEMBL document CHEMBL1130394 (J Med Chem, 1997).

What was measured:
DNA topoisomerase 1 = target: T1, DNA topoisomerase 1 (Homo sapiens, UniProt P11387); test: Inhibit supercoil relaxation property of topoisomerase I.
T1 sequence (P11387 whole entry): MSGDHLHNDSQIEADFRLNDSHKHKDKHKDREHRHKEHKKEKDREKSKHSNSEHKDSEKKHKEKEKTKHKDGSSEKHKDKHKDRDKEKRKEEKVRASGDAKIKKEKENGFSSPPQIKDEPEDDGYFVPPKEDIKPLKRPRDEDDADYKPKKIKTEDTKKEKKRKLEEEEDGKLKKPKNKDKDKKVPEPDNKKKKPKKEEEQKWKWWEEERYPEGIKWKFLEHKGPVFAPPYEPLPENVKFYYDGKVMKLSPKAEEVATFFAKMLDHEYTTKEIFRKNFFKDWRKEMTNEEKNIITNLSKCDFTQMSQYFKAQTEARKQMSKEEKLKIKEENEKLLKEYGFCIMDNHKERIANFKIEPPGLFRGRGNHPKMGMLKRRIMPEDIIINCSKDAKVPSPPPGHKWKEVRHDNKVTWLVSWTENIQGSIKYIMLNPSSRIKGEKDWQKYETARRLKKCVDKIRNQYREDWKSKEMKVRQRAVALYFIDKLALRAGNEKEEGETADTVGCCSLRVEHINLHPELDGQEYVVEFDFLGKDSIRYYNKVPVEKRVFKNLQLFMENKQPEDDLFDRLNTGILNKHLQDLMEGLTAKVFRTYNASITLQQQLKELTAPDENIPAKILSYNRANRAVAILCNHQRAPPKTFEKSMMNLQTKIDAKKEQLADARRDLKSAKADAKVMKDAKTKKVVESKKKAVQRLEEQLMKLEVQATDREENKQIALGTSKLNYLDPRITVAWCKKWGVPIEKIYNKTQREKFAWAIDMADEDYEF
Method in brief: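 Supercoiled pBR322 DNA (0.25 μg) incubated with topoisomerase I (0.5 unit) and ligand, 30 min at 37 °C. Then a further 30 min at 37 °C in SDS-containing loading buffer, agarose gel run overnight, and ethidium bromide staining. Supercoiled DNA remaining was quantified by laser densitometry of the photographic negative.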

KB = test: Inhibitory concentration that reduced the viability of KB cell population by 50%.; type: functional, cell-based; details: Homo sapiens
Method in brief: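 KB cells in Eagle's MEM with 10% calf serum, 37 °C, humidified 5% CO2, seeded at 3 × 10³ cells/mL and cultured 24 h. Compounds added in triplicate at several concentrations, with compound-free control wells, for 3 days. Value is the concentration reducing cell count by 50%.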

HT-29 = test: Inhibitory concentration that reduced the viability of HT 29 cell population by 50%.; type: functional, cell-based; details: Homo sapiens
SK-VLB = test: Inhibitory concentration that reduced the viability of SKVLB cell population by 50%.; type: functional, cell-based; details: Homo sapiens
SK-OV-3 = test: Inhibitory concentration the viability of SKOV 3 cell population by 50%.; type: functional, cell-based; details: Homo sapiens

Row | Structure (SMILES) | IC50 (DNA topoisomerase 1) [µM] | IC50 (KB) [µM] | IC50 (HT-29) [µM] | IC50 (SK-VLB) [µM] | IC50 (SK-OV-3) [µM]
1 | CCC1(O)C(=O)OCc2c1cc1n(c2=O)Cc2cc3cc(OCC(=O)ONc4cc(C(=O)Nc5cc(C(=O)Nc6cc(C(=O)NCCCN(C)C)n(COC)c6)n(COC)c5)n(COC)c4)ccc3nc2-1 (racemic) | 11.9 | 5.5 | > 10 | > 10 | > 10
2 | CCC1(O)C(=O)OCc2c1cc1n(c2=O)Cc2cc3cc(OCC(=O)O)ccc3nc2-1 (centres undefined) | 1.12 | 0.25 | 2.8 | 2.1 | 1.2
3 | CCCC(=O)Nc1cc(C(=O)NCCOc2ccc3nc4c(cc3c2)Cn2c-4cc3c(c2=O)COC(=O)C3(O)CC)n(COC)c1 (centres undefined) | – | 15.3 | 8.1 | > 10 | 5.1
4 | CCC1(O)C(=O)OCc2c1cc1n(c2=O)Cc2cc3cc(OCC(=O)ONc4cc(C(=O)Nc5cc(C(=O)NCCCN(C)C)n(COC)c5)n(COC)c4)ccc3nc2-1 (racemic) | – | 0.663 | > 10 | > 10 | > 10
5 | CCCC(=O)Nc1ccc(C(=O)Nc2cc(C(=O)Nc3cc(C(=O)NCCOc4ccc5nc6c(cc5c4)Cn4c-6cc5c(c4=O)COC(=O)C5(O)CC)n(COC)c3)n(COC)c2)n1COC (racemic) | – | 5.09 | 7.1 | > 10 | 3.6
6 | CCCC(=O)Nc1cn(COC)c(C(=O)NCCOc2ccc3nc4c(cc3c2)Cn2c-4cc3c(c2=O)COC(=O)C3(O)CC)n1 (centres undefined) | 2.38 | 1 | 6.9 | > 10 | 1.3
7 | CCCC(=O)Nc1cc(C(=O)Nc2cc(C(=O)NCCOc3ccc4nc5c(cc4c3)Cn3c-5cc4c(c3=O)COC(=O)C4(O)CC)n(COC)c2)n(COC)c1 (racemic) | 16.6 | 3.25 | > 10 | > 10 | > 10
8 | Cn1cc(NC(=O)c2cc(NC(=O)c3cc(NC=O)cn3C)cn2C)cc1C(=O)NCCC(=N)N [STALLIMYCIN] | 2.7 | 8.4 | 54.7 | > 10 | –
9 | CCC1(O)C(=O)OCc2c1cc1n(c2=O)Cc2cc3cc(OCCNC(=O)c4cc(NC(=O)CCCN(C)C)cn4COC)ccc3nc2-1 (centres undefined) | 2.6 | 5.68 | 3.4 | 3.5 | 1.5
10 | CCC1(O)C(=O)OCc2c1cc1n(c2=O)Cc2cc3cc(OCCNC(=O)c4cc(NC(=O)c5cc(NC(=O)c6ccc(NC(=O)CCCN(C)C)n6COC)cn5COC)cn4COC)ccc3nc2-1 (racemic) | 1.97 | 1 | > 10 | > 10 | 9.7
11 | CCC1(O)C(=O)OCc2c1cc1n(c2=O)Cc2cc3cc(OCCN)ccc3nc2-1 (centres undefined) | – | 0.175 | – | – | –
12 | COc1cccc2c1C(=O)c1c(O)c3c(c(O)c1C2=O)C[C@@](O)(C(=O)CO)C[C@@H]3O[C@H]1C[C@H](N)[C@H](O)[C@H](C)O1 [DOXORUBICIN] | – | 0.015 | 0.28 | 6.54 | 0.0251
13 | Cn1cc(NC(=O)c2cc(NC(=O)CNC(=N)N)cn2C)cc1C(=O)NCCC(=N)N [NETROPSIN] | 62 | 47.1 | 44.7 | > 10 | –
14 | CCC1(O)C(=O)OCc2c1cc1n(c2=O)Cc2cc3cc(OCCNC(=O)c4cc(NC(=O)c5cc(NC(=O)CCCN(C)C)cn5COC)cn4COC)ccc3nc2-1 (racemic) | 4.82 | 6.29 | 6.2 | > 10 | 4.3
15 | CCCC(=O)Nc1cn(COC)c(C(=O)Nc2cn(COC)c(C(=O)NCCOc3ccc4nc5c(cc4c3)Cn3c-5cc4c(c3=O)COC(=O)C4(O)CC)n2)n1 (racemic) | 2.42 | 3.08 | 6 | > 10 | 3.2
16 | CCC1(O)C(=O)OCc2c1cc1n(c2=O)Cc2cc3ccccc3nc2-1 (single isomer, unassigned) [CAMPTOTHECIN] | – | 0.008 | 0.0878 | 0.053 | 0.051
